hERG protect: shields human hERG channel from block by proarrhythmic agents. AID 1511. Q12809. 310,000 tested, 0.51% active. CHO-hERG, FluxOR thallium flux, dofetilide IC70 present. activation (rescue from dofetilide block), less the hit threshold, % at 10 µM;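 active = activation above the mean of controls blocked by dofetilide plus 5 SD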;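 note: thallium influx through hERG after potassium depolarization seen as dye fluorescence rise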
KCNQ1 inh: blocks the human KCNQ1 potassium channel; P51787; CHO-K1 KCNQ1, FluxOR thallium flux fluorescence; hits give high values; B-score at 10 µM; 310,000 tested, 1.3% active; AID 2642;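 active = compounds whose thallium flux B-score, printed positive for inhibition, exceeds three library SD while starting fluorescence stays within three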;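 note: channel opened by potassium depolarization with thallium stimulus after 20 min compound exposure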
KCC2 mod: KCC2 (human) Cl- transport modulation. 190,000 tested, 2.2% active. AID 1456. Q9H2X9. B-score of Tl+ flux slope (higher = more flux/activation; lower = inhibition) at 10 µM. KCC2 cells, thallium flux FluoZin-2 fluorescence;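 active = thallium flux slope and its plate-corrected score both differing from the plate sample mean at a set confidence after two filtering rounds, in either direction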;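 note: slope of fluorescence scaled to starting intensity during 10 to 20 s after thallium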
KCNQ1 act: human KCNQ1 channel potentiation or activation; B-score at 10 µM; 310,000 tested, 0.35% active; AID 2648; P51787; CHO-K1 KCNQ1, thallium flux FluxOR fluorescence; hits give high values;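 active = fluorescence ratio B-score, a plate-corrected score, at least three library SD, with initial intensity B-score within 5 SD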
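System: CHO-K1 cells stably expressing KCNQ1 / Medium: assay buffer for compound exposure, DMSO matched across wells / Reagent: thallium- and potassium-containing depolarizing buffer / Compound: one concentration, matched DMSO / Incubation: 20 min compound pretreatment at room temperature / Measured by: kinetic FluxOR fluorescence, 10 s baseline plus 110 s post-stimulus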
KCNK3 block: human KCNK3 channel inhibition, primary screen; O14649; CHO-KCNK3 thallium flux, FluxOR fluorescence; hits give low values; B-score at 10 µM; 340,000 tested, 0.84% active;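 active = B-score under library mean minus 4 SD, starting fluorescence ratio at most library mean plus 5 SD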;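 note: more negative B-score means stronger inhibition of thallium flux through KCNK3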
KCNK9 inh: human KCNK9 channel inhibition | HEK293 KCNK9, FluxOR thallium flux fluorescence; hits give low values | B-score at 10 µM | 310,000 tested, 1.2% active;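 active = ratio B-score over 3 SD below the library mean, with starting fluorescence within 5 SD of its mean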;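 note: negative B-score means less thallium flux so channel inhibition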
Target sequence (Q9NPC2 whole entry, looked up): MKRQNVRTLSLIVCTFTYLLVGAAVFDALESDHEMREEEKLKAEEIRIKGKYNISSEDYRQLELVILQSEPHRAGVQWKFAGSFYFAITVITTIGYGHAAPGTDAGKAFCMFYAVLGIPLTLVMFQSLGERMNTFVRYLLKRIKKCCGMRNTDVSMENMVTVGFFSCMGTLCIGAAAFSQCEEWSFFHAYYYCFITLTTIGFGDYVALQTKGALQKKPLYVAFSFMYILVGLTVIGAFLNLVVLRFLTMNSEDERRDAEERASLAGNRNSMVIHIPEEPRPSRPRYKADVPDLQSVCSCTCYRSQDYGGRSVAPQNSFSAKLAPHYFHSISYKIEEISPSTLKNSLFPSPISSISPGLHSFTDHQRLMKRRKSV
The depositor's hits bear a star; i = inactive; nt = not tested or not shown. A selection: hits, their analogues and other compounds. The true share with any hit is near 4.1%.

SMILES	hERG protect	KCNQ1 inh	KCC2 mod	KCNQ1 act	KCNK3 block	KCNK9 inh
Cc1ccc(-c2csc3nc[nH]c(=S)c23)cc1	53.0*	i	49.7*	26*	i	i
Cc1ccn(CCC(=O)Nc2ccc3c(c2)OCO3)n1	-9.0	i	nt	i	i	i
CC(C)(C)c1ccc(-c2cn(-c3ccc(Br)cc3)c3[n+]2CCCS3)cc1	-31.0	7*	0.108	i	i	i
COCc1cc(CNC(=O)C2CCC(=O)N(Cc3ccccc3F)C2)[nH]n1 (stereo not given)	-10.2	i	nt	i	i	i
O=C(CCc1ccccc1)NNC(=S)NC(=O)c1ccc(Cl)cc1	-4.8	i	68.3*	i	nt	i
COc1ccc(-c2ccnc3c(Br)c(C)nn23)cc1	nt	nt	nt	nt	i	nt
CC1(C)Cc2c(sc3[nH]c(=S)n(Cc4ccccc4)c(=O)c23)CO1	4.7*	i	80.6*	34*	i	i
c1ccc(CCCNc2ncnc3nc[nH]c23)cc1	6.0*	i	-0.242	i	i	i
CC(=O)Nc1ccc(C(=O)c2ccccc2)cc1	-8.8	i	-0.0566	i	i	i
COc1ccc(-c2nc3n(n2)C(c2cccnc2)C(C(N)=O)=C(C)N3)cc1 (stereo not given)	-11.0	i	0.146	i	i	i
CCC(C)Sc1ccc([C@@H]2[C@H]3C(=O)N(CC)C(=O)[C@H]3[C@]3(C(=O)OC)CCCN23)cc1OC (stereo not given in full)	nt	nt	nt	nt	i	nt
CN1CCN(c2ccccc2NC(=O)c2ccc(Br)o2)CC1	-3.2	i	0.0848	i	i	i
Cc1ccnc(NC(=O)CNC(=O)c2ccc3c(c2)OCO3)c1	-5.7	i	nt	15*	i	i
CC(=O)Nc1ccc(C=NNc2ccc([N+](=O)[O-])cc2S(=O)(=O)Nc2ccccc2C(=O)O)cc1	nt	nt	nt	nt	i	nt
CCOCCCNC(=O)C(c1ccc(Cl)cc1)N1CCC2(CC1)OCCO2 (stereo not given)	8.6*	i	nt	i	i	i
COc1cc(NC(=O)c2ccc(Cl)cc2)c(OC)cc1NC(=O)CN1CCOCC1	-8.8	i	-5.25*	i	i	i
Cc1cc(C)cc(-n2ncc3c2CCCC3NC(=O)c2csnn2)c1 (stereo not given)	35.5*	i	nt	i	i	i
CCc1ccc(OCC(=O)c2c(O)c3ccccc3oc2=O)cc1	-10.8	i	0.0455	i	i	i
O=C(Nc1ccc([N+](=O)[O-])cc1)Nc1cnccn1	-15.8	12*	nt	i	i	i
CCOC(=O)COc1c(C(=O)OC)sc2ncccc12	39*	i	-1.4	i	i	i
C=C1CCC2[C@](C)(CO[C@@H]3O[C@H](CO)[C@@H](O)[C@H](O)[C@H]3O)CCC[C@@]2(C)[C@@H]1CCC1=CCOC1=O (stereo not given in full)	nt	nt	nt	nt	i	nt
O=C(NC(=S)NCCc1ccccc1)c1cccc(Cl)c1	12.4*	i	nt	9*	i	i
CCc1nnc(N/N=C/c2ccc(N3CCC(C)CC3)c([N+](=O)[O-])c2)n1N	-4.7	i	-0.323	i	i	i
COc1ccc(C2c3c(-c4ccccc4O)n[nH]c3C(=O)N2CCc2ccc(OC)c(OC)c2)cc1 (stereo not given)	-23.5	i	nt	i	i	i
Cc1sc2nc(CN3CCCC3)nc(N3CCN(S(=O)(=O)c4cccc(F)c4)CC3)c2c1C	nt	nt	nt	nt	i	nt
SMILES	hERG protect	KCNQ1 inh	KCC2 mod	KCNQ1 act	KCNK3 block	KCNK9 inh
c1csc(CCNc2ncnc3sc4c(c23)CCC4)c1	-17.9	i	-4.45*	i	-8.74*	i
Cn1ccnc1C(=O)c1cccc([N+](=O)[O-])c1	-6.4	i	-0.424	8*	i	i
Cc1cc(NC(=O)COC(=O)Cn2c(C)csc2=O)ccc1Br	-9.3	6*	nt	i	i	i
C=CCOC(=O)C1=C(C)N=C2SCCC(=O)N2C1c1cccs1 (stereo not given)	-6.4	i	nt	i	i	i
N#Cc1c(NC(=O)CSc2ncccn2)oc(-c2ccccc2)c1-c1ccccc1	-15.5	i	-1.1	i	i	i
O=C(Nc1cccn(Cc2c(Cl)cccc2Cl)c1=O)c1ccccc1Cl	-3.8	i	-1.4	i	i	-6.79*
CCOC(=O)C1=C(C)N2C(=C(C#N)[C@@H]1c1ccc(C(=O)OC)cc1)SC[C@@]2(O)C(C)(C)C	-19.8	6*	-0.396	i	i	i
O=C1S/C(=C\c2ccc(O)c([N+](=O)[O-])c2)C(=O)N1c1ccccc1Cl	-11.1	10*	-3.46*	i	i	i
Cc1ccc(-c2ccc(SCC(=O)N3CCc4ccccc43)nn2)cc1	-7.3	i	0.0784	i	nt	i
CCN(CC(=O)Nc1c(F)cccc1F)C(=O)Cc1sc(C)nc1-c1ccc(F)cc1	nt	nt	nt	nt	i	nt
CCOC(=O)CC1(C)NC(C(=O)O)C(C)(C)S1 (stereo not given)	nt	nt	nt	nt	i	nt
C/C(=N\NC(=O)C1(C)CC1(Br)Br)c1cccc(NC(=O)C2CCC2)c1 (stereo not given)	-11.0	i	0.795	i	i	-7.4*
Cc1cc(/C=C2\SC(=S)N(C)C2=O)c(C)n1-c1ccc(O)cc1	-13.2	6*	0.0284	i	i	i
CCC(C)NC(=O)c1cc(Cl)c(NC(=O)C2=C(C)OCCS2)cc1OC (stereo not given)	-3.9	i	nt	44*	i	i
COc1ccc(CN2CCN(Cc3ccc(Br)cc3)CC2)c(OC)c1OC	0.1	i	nt	i	i	i
CSc1ncccc1C(=O)OCC(=O)c1[nH]c(C)c(C(C)=O)c1C	nt	nt	nt	nt	i	nt
CC(=O)n1cc([C@H]2C=C(C(=O)Nc3ccccc3)O[C@@H](OCCCCO)C2)c2ccccc21	-7.3	i	-5.05*	i	i	i
CC(/C=N/n1c(-c2ccc(C)cc2)n[nH]c1=S)=C\c1ccco1	-5.6	i	1.37	10*	i	i
O=C(COc1ccc(C(=O)c2ccccc2)cc1)Nc1cccnc1	16.1*	i	nt	i	i	i
Cc1cc(=S)[nH]c2c(C)cccc12	5.0*	i	30.8*	i	i	i
COc1cccc(C(=O)NC(=S)Nc2ccc(Cl)cc2C(=O)O)c1	-5.1	i	-1.16	i	i	i
COc1ccccc1NC(=O)C1CCCN(S(=O)(=O)c2ccccc2)C1 (stereo not given)	-6.1	i	nt	i	i	i

Screening results as filed in PubChem BioAssay.
